One may read the inhibition as the relative decrease from the control value, in per cent. The term IC50 denotes the concentration needed to halve the response being measured.

For one assay, the target named is T1, P2X purinoceptor 7 (Homo sapiens) (UniProt Q99572).
T1 sequence (whole entry): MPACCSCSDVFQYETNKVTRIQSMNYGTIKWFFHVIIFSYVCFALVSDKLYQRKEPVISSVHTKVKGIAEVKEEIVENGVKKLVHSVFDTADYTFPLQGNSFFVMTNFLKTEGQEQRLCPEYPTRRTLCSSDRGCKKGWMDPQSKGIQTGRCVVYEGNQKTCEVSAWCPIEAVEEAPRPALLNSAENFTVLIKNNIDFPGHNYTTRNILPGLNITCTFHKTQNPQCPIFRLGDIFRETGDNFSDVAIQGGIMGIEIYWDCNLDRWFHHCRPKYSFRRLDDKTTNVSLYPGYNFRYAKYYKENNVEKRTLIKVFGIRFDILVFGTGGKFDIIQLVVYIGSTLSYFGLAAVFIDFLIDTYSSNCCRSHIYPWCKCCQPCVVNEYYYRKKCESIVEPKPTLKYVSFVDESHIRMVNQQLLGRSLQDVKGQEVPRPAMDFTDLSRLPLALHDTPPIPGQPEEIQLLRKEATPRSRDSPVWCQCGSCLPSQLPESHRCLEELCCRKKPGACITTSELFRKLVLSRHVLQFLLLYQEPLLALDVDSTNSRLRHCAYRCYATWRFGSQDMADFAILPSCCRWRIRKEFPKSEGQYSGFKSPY
The assay is described as follows: Antagonist activity at P2X7 receptor in LPS/IFN-gamma-differentiated human THP1 cells assessed as inhibition of BzATP-induced IL-1beta release at 1 uM preincubated for 30 mins followed by BzATP induction measured after 30 mins by ELISA relative to control. It counts as cell-based. The following applies: THP-1. An outline of the steps: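 LPS-primed THP-1 human monocytes were stimulated with BzATP, and IL-1β release was measured by ELISA. Test compound was given at a single concentration of 1 µM, and results are expressed as percent inhibition of BzATP-induced IL-1β release.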
With `CCCC(=O)N1CCC(N2C(=O)NC(=O)C2Cc2ccc(OS(=O)(=O)c3cccc4cnccc34)cc2)CC1` (racemic), the inhibition is 37%. For `CC(C)C(=O)N1CCC(N2C(=O)NC(=O)C2Cc2ccc(OS(=O)(=O)c3cccc4cnccc34)cc2)CC1` (racemic), the inhibition is 33%. Still for that read-out and setting: next, `O=C1NC(=O)N(C2CCN(C(=O)c3ccccc3Cl)CC2)C1Cc1ccc(OS(=O)(=O)c2cccc3cnccc23)cc1` (racemic): 68%.

The target in another assay is T2, P2X purinoceptor 7 (Homo sapiens, UniProt Q99572).
T2 sequence (Q99572 whole entry): T1 sequence (whole entry)
The assay is described as follows: Antagonist activity at P2X7 receptor in LPS/IFN-gamma-differentiated human THP1 cells assessed as inhibition of BzATP-induced IL-1beta release preincubated for 30 mins followed by BzATP induction measured after 30 mins by ELISA. It counts as cell-based, THP-1.
Conditions: not given
An outline of the steps:
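Human THP-1 monocytes, LPS-primed, stimulated with BzATP; IL-1β release measured by ELISA. Active compounds were screened at 1 µM, and full concentration-response curves were run to obtain IC50.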
Consider `O=C1NC(=O)N(C2CCN(C(=O)C3CCCCC3)CC2)C1Cc1ccc(OS(=O)(=O)c2cccc3cnccc23)cc1` (racemic), for which the half-maximal inhibitory concentration (IC50) came out at 80 nM. For `O=C1NC(=O)N(C2CCN(C(=O)c3ccc(Cl)c(C(F)(F)F)c3)CC2)C1Cc1ccc(OS(=O)(=O)c2cccc3cnccc23)cc1` (single isomer, unassigned; (-)), the IC50 was 9 nM. Take `O=C1NC(=O)N(C2CCN(C(=O)c3ccc(F)c(F)c3)CC2)C1Cc1ccc(OS(=O)(=O)c2cccc3cnccc23)cc1` (racemic): the concentration for half-maximal inhibition (IC50) worked out at 81 nM. With `O=C1NC(=O)N(C2CCN(C(=O)c3cccc(Cl)c3)CC2)C1Cc1ccc(OS(=O)(=O)c2cccc3cnccc23)cc1` (racemic), the IC50 was 313 nM. For `O=C1NC(=O)N(C2CCN(C(=O)C34CC5CC(CC(C5)C3)C4)CC2)C1Cc1ccc(OS(=O)(=O)c2cccc3cnccc23)cc1` (racemic), the half-maximal inhibitory concentration (IC50) is 14 nM. Regarding `O=C1NC(=O)N(C2CCN(C(=O)c3ccc(Cl)c(Cl)c3)CC2)C1Cc1ccc(OS(=O)(=O)c2cccc3cnccc23)cc1` (racemic), the IC50 came to 72 nM. Consider `O=C1NC(=O)N(C2CCN(C(=O)c3ccc(Cl)c(C(F)(F)F)c3)CC2)C1Cc1ccc(OS(=O)(=O)c2cccc3cnccc23)cc1` (stereo in doubt; (+)-21w), for which the concentration for half-maximal inhibition (IC50) amounted to 98 nM. As to `CC12CC3CC(C)(C1)CC(C(=O)N1CCC(N4C(=O)NC(=O)C4Cc4ccc(OS(=O)(=O)c5cccc6cnccc56)cc4)CC1)(C3)C2` (racemic), the IC50 is 81 nM. In the case of `O=C1NC(=O)N(C2CCN(C(=O)c3ccc(Cl)cc3F)CC2)C1Cc1ccc(OS(=O)(=O)c2cccc3cnccc23)cc1` (racemic), the IC50 stood at 253 nM. With `CN([C@@H](Cc1ccc(OS(=O)(=O)c2cccc3cnccc23)cc1)C(=O)N1CCN(c2ccccc2)CC1)S(=O)(=O)c1cccc2cnccc12`, the IC50 was found to be 143 nM. Consider `O=C1NC(=O)N(C2CCN(C(=O)c3ccc(Cl)cc3)CC2)C1Cc1ccc(OS(=O)(=O)c2cccc3cnccc23)cc1` (racemic), for which the IC50 was 192 nM.

The target of the next assay is T2, P2X purinoceptor 7. The assay is described as follows: Antagonist activity at recombinant human P2X7 receptor expressed in HEK293 cells assessed as inhibition of BzATP-induced intracellular ethidium bromide uptake after 2 hrs by fluorescence assay.
Conditions: not given
The assay is classed as cell-based. The method in brief:
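Human HEK293 cells stably expressing recombinant human P2X7; ethidium accumulation stimulated by BzATP was measured.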
As to `O=C1NC(=O)N(CCC2CCN(Cc3ccccc3)CC2)C1Cc1ccc(OS(=O)(=O)c2cccc3cnccc23)cc1` (racemic), the IC50 was determined as 5730 nM. Same read-out and setting: next, `O=C1NC(=O)N(C2CCN(C(=O)C3CCCCC3)CC2)C1Cc1ccc(OS(=O)(=O)c2cccc3cnccc23)cc1` (racemic): 133 nM.

Consider `O=C1NC(=O)N(C2CCN(C(=O)c3ccc(Cl)c(C(F)(F)F)c3)CC2)C1Cc1ccc(OS(=O)(=O)c2cccc3cnccc23)cc1` (single isomer, unassigned; (-)), for which the IC50 was 54 nM. Regarding `O=C1NC(=O)N(C2CCN(C(=O)c3ccc(F)c(F)c3)CC2)C1Cc1ccc(OS(=O)(=O)c2cccc3cnccc23)cc1` (racemic), the IC50 came to 217 nM. As to `CCCN1C(=O)C(Cc2ccc(OS(=O)(=O)c3cccc4cnccc34)cc2)N(C2CCN(C(=O)c3ccc(Cl)c(C(F)(F)F)c3)CC2)C1=O` (racemic), the half-maximal inhibitory concentration (IC50) came to 1670 nM. As to `O=C1NC(=O)N(C2CCN(C(=O)c3cccc(Cl)c3)CC2)C1Cc1ccc(OS(=O)(=O)c2cccc3cnccc23)cc1` (racemic), the concentration for half-maximal inhibition (IC50) amounted to 220 nM.

Regarding `O=C1NC(=O)N(C2CCN(C(=O)C34CC5CC(CC(C5)C3)C4)CC2)C1Cc1ccc(OS(=O)(=O)c2cccc3cnccc23)cc1` (racemic), the IC50 stood at 23 nM. As for `O=C1NC(=O)N(C2CCN(C(=O)c3ccc(Cl)c(Cl)c3)CC2)C1Cc1ccc(OS(=O)(=O)c2cccc3cnccc23)cc1` (racemic), the IC50 was 73 nM.

In the case of `O=C1NC(=O)N(C2CCN(C(=O)c3ccc(F)cc3)CC2)C1Cc1ccc(OS(=O)(=O)c2cccc3cnccc23)cc1` (racemic), the concentration for half-maximal inhibition (IC50) was 913 nM.

On to `O=C1NC(=O)N(C2CCN(C(=O)c3ccc(Cl)c(C(F)(F)F)c3)CC2)C1Cc1ccc(OS(=O)(=O)c2cccc3cnccc23)cc1` (stereo in doubt; (+)-21w), for which the IC50 was 168 nM. Consider `CC12CC3CC(C)(C1)CC(C(=O)N1CCC(N4C(=O)NC(=O)C4Cc4ccc(OS(=O)(=O)c5cccc6cnccc56)cc4)CC1)(C3)C2` (racemic), for which the IC50 was determined as 99 nM. Still for that read-out and setting: next, `CN1C(=O)C(Cc2ccc(OS(=O)(=O)c3cccc4cnccc34)cc2)N(C2CCN(C(=O)c3ccc(Cl)c(C(F)(F)F)c3)CC2)C1=O` (racemic): 542 nM; `O=C1NC(=O)N(C2CCN(Cc3ccccc3)CC2)C1Cc1ccc(OS(=O)(=O)c2cccc3cnccc23)cc1` (racemic): 1620 nM.

For `O=C1NC(=O)N(C2CCN(C(=O)c3ccc(Cl)cc3F)CC2)C1Cc1ccc(OS(=O)(=O)c2cccc3cnccc23)cc1` (racemic), the 50% inhibitory concentration (IC50) was 423 nM. As to `CCCC(=O)N1CCC(N2C(=O)NC(=O)C2Cc2ccc(OS(=O)(=O)c3cccc4cnccc34)cc2)CC1` (racemic), the half-inhibitory concentration (IC50) stood at 8770 nM. `CCN1C(=O)C(Cc2ccc(OS(=O)(=O)c3cccc4cnccc34)cc2)N(C2CCN(C(=O)c3ccc(Cl)c(C(F)(F)F)c3)CC2)C1=O` (racemic): the 50% inhibitory concentration (IC50) is 847 nM. For `CC(C)N1C(=O)C(Cc2ccc(OS(=O)(=O)c3cccc4cnccc34)cc2)N(C2CCN(C(=O)c3ccc(Cl)c(C(F)(F)F)c3)CC2)C1=O` (racemic), the half-maximal inhibitory concentration (IC50) is 3240 nM. As for `CC(C)C(=O)N1CCC(N2C(=O)NC(=O)C2Cc2ccc(OS(=O)(=O)c3cccc4cnccc34)cc2)CC1` (racemic), the IC50 was 7220 nM.

Regarding `O=C1NC(=O)N(C2CCN(C(=O)c3ccc(Cl)cc3)CC2)C1Cc1ccc(OS(=O)(=O)c2cccc3cnccc23)cc1` (racemic), the IC50 was 133 nM. As to `O=C1NC(=O)N(C2CCN(C(=O)c3ccccc3Cl)CC2)C1Cc1ccc(OS(=O)(=O)c2cccc3cnccc23)cc1` (racemic), the half-maximal inhibitory concentration (IC50) amounted to 666 nM.

The values above are taken from ChEMBL document CHEMBL3414458, “Discovery of novel 2,5-dioxoimidazolidine-based P2X(7) receptor antagonists as constrained analogues of KN62” (J Med Chem, 2015).
